Test results as given in ChEMBL document CHEMBL5674890, “Selective inhibition of CBP/p300 HAT by A-485 results in suppression of lipogenesis and hepatic gluconeogenesis” (Cell Death Dis, 2020).
Active and inactive are the calls of the source. The calls are words filed in the database; no cut-off is given here.

Assays:
Mus musculus [1] = test: Anti-obesity activity in 16 hrs fasted C57BL/6 mouse supplemented with normal chow diet assessed as decrease in fasting blood glucose at 20 mg/kg/day, ip administered for 1 week; type: functional, organism-based; details: time 1.0 weeks
How it was run: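 8-week-old male C57BL/6 mice on normal chow, ip 20 mg·kg−1·day−1 for 7 days. Blood glucose measured randomly fed or after 6 h or 16 h fasting, as the line states. Mean ± SEM, n = 5–9.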

Mus musculus [2] = test: Inhibition of lipogenesis in C57BL/6 mouse supplemented with high-fat diet assessed as decrease in weight of inguinal white adipose tissue (iWAT) at 20 mg/kg/day, ip administered for 1 week; type: functional, organism-based; details: time 1.0 weeks
How it was run: (§1)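 Male C57BL/6 mice were fed high-fat diet for 14 weeks from 5 weeks of age, then injected ip with 20 mg·kg−1·day−1 for 7 days or given vehicle. Epididymal and inguinal WAT were weighed, examined by H&E, and analysed. Transcripts were measured by Trizol/SYBR Green RT-qPCR; proteins by western blot. n = 5–9; mean ± SEM.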

Mus musculus [3] = test: Inhibition of lipogenesis in C57BL/6 mouse supplemented with high-fat diet assessed as decrease in gross size of WAT at 20 mg/kg/day, ip administered for 1 week; type: functional, organism-based; details: time 1.0 weeks; how it was run: as §1
Mus musculus [4] = test: Inhibition of lipogenesis in C57BL/6 mouse supplemented with high-fat diet assessed as decrease in SREBP-1c mRNA expression at 20 mg/kg/day, ip administered for 1 week measured by RT-qPCR assay; type: functional, organism-based; details: time 1.0 weeks; how it was run: as §1
Mus musculus [5] = test: Inhibition of lipogenesis in C57BL/6 mouse supplemented with normal chow diet assessed as decrease in FAS protein expression at 20 mg/kg/day, ip administered for 1 week measured by western blot analysis; type: functional, organism-based; details: time 1.0 weeks
How it was run: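 Eight-week-old male C57BL/6 mice on normal chow were given 20 mg·kg−1·day−1 ip daily for 7 days or vehicle. Epididymal WAT was collected. Lipogenic, adipogenic and fatty-acid-oxidation transcripts were quantified by Trizol extraction and SYBR Green RT-qPCR. FAS, ACC, PPARγ and C/EBPα protein were assessed by western blot. n = 5–9; mean ± SEM.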

Mus musculus [6] = test: Inhibition of lipogenesis in C57BL/6 mouse supplemented with high-fat diet assessed as decrease in FABP4 mRNA expression at 20 mg/kg/day, ip administered for 1 week measured measured by RT-qPCR assay; type: functional, organism-based; details: time 1.0 weeks; how it was run: as §1
Mus musculus [7] = test: Inhibition of lipogenesis in C57BL/6 mouse supplemented with high-fat diet assessed as decrease in PPARgamma mRNA expression at 20 mg/kg/day, ip administered for 1 week measured measured by RT-qPCR assay; type: functional, organism-based; details: time 1.0 weeks; how it was run: as §1
Adipocyte [8] = test: Inhibition of lipogenesis in mouse adipocytes isolated stromal vascular cells assessed as decrease in adiponectin mRNA expression measured after 24 hrs by RT-qPCR assay; type: functional, cell-based
How it was run: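 Stromal vascular cells from inguinal WAT of C57BL/6 mice, grown in DMEM/F12 + 10% FBS at 37 °C, 10% CO2. At confluence, induced 48 h with 5 μg/ml insulin, 1 μM dexamethasone, 0.5 mM isobutylmethylxanthine, then 6 days in 5 μg/ml insulin; fully differentiated day 8. Mature adipocytes exposed to inhibitor 24 h. Total RNA by Trizol, SYBR Green RT-qPCR; protein by western blot.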

Adipocyte [9] = test: Inhibition of lipogenesis in mouse adipocytes isolated stromal vascular cells assessed as decrease in C/EBPalpha protein expression measured after 24 hrs by western blot analysis; type: functional, cell-based
Mus musculus [10] = test: Inhibition of hepatic lipogenesis in C57BL/6 mouse supplemented with normal chow diet assessed as effect on ACADVL mRNA expression at 20 mg/kg/day, ip administered for 1 week measured by RT-qPCR assay; type: functional, organism-based; details: time 1.0 weeks
How it was run: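 Normal-chow male C57BL/6 mice, 8 weeks old, were injected ip at 20 mg·kg−1·day−1 daily for 7 days or given vehicle. Liver RNA was extracted with Trizol, and fatty-acid-oxidation gene transcripts were quantified by SYBR Green RT-qPCR. n = 5–9; mean ± SEM.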

Hepatocyte [11] = test: Inhibition of lipogenesis in mouse primary hepatocytes assessed as increase in FGF21 mRNA expression at 3 uM in presence of 100 nM insulin and 5 to 25 mM glucose measured after 18 hrs by RT-qPCR assay; type: functional, cell-based
How it was run: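 Primary hepatocytes isolated from C57BL/6 mice by two-step perfusion. Cells incubated 18 h with 3 μM inhibitor, with 0 or 100 nM insulin and 5 or 25 mM glucose. Transcripts quantified by SYBR Green RT-qPCR after Trizol RNA extraction; proteins by western blot of lysates. Mean ± SEM.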

Hepatocyte [12] = test: Inhibition of glucogenesis in mouse primary hepatocytes stimulated with 100 uM 8-Br-cAMP assessed as effect on pTORC2 protein expression at 3 uM measured after 1 hr by western blot analysis; type: functional, cell-based
How it was run: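 Primary hepatocytes from C57BL/6 mice, isolated by two-step perfusion, were co-treated with 3 μM A-485 and 100 μM 8-Br-cAMP for 1 h. Phospho-CREB, phospho-AMPK and phospho-TORC2 were detected by western blot of cell lysates. Three independent experiments; mean ± SEM.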

HepG2 = test: Inhibition of glucogenesis in human HepG2 cells stimulated with 8-Br-cAMP at 3 uM assessed as effect on increased CRE luciferase activity; type: functional, cell-based
How it was run: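 HepG2 cells treated with 3 μM compound; CRE reporter activity measured. Mean ± SEM, three independent experiments.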

Hepatocyte [13] = test: Inhibition of glucogenesis in mouse primary hepatocytes stimulated with 100 uM 8-Br-cAMP assessed as decrease in C/EBPalpha mRNA expression at 3 uM measured after 8 hrs by RT-qPCR assay; type: functional, cell-based
How it was run: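 Primary mouse hepatocytes treated with 3 μM compound and 100 μM 8-Br-cAMP for 8 h. Trizol RNA, SYBR Green RT-qPCR of the named transcript. Mean ± SEM, three independent experiments.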

Hepatocyte [14] = test: Inhibition of glucogenesis in mouse primary hepatocytes stimulated with 100 uM 8-Br-cAMP assessed as effect on PGC1alpha protein expression at 3 uM measured after 12 hrs by western blot analysis; type: functional, cell-based
How it was run: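 Primary mouse hepatocytes incubated 12 h with 3 μM compound and 100 μM 8-Br-cAMP. Lysates western blotted for FOXO1, C/EBPα or PGC1α. Three independent experiments.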

[15] = target: T1, CREB-binding protein/Histone acetyltransferase p300 (Homo sapiens) (UniProt Q09472+Q92793); test: Inhibition of CBP/p300 in mouse primary hepatocytes stimulated with 100 uM 8-Br-cAMP assessed as effect on COP1 protein expression at 3 uM measured after 12 hrs by western blot analysis; type: cell-based; details: Primary hepatocyte
[16] = target: T1, CREB-binding protein/Histone acetyltransferase p300 (Homo sapiens); test: Inhibition of CBP/p300 in human HepG2 cells assessed as increase in FOXO1 and COP1 interaction at 3 uM; type: cell-based
How it was run: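 HepG2 cells treated with 3 μM compound. FOXO1–COP1 interaction assessed by immunoprecipitation: lysate with antibody 2 h, then protein A/G beads overnight at 4 °C, followed by western blot.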

Hepatocyte [17] = test: Inhibition of glucogenesis in mouse primary hepatocytes stimulated with 100 uM 8-Br-cAMP assessed as decrease in G6Pc mRNA expression at 3 uM measured after 8 hrs by RT-qPCR assay

T1 sequence (Q09472 whole entry, looked up): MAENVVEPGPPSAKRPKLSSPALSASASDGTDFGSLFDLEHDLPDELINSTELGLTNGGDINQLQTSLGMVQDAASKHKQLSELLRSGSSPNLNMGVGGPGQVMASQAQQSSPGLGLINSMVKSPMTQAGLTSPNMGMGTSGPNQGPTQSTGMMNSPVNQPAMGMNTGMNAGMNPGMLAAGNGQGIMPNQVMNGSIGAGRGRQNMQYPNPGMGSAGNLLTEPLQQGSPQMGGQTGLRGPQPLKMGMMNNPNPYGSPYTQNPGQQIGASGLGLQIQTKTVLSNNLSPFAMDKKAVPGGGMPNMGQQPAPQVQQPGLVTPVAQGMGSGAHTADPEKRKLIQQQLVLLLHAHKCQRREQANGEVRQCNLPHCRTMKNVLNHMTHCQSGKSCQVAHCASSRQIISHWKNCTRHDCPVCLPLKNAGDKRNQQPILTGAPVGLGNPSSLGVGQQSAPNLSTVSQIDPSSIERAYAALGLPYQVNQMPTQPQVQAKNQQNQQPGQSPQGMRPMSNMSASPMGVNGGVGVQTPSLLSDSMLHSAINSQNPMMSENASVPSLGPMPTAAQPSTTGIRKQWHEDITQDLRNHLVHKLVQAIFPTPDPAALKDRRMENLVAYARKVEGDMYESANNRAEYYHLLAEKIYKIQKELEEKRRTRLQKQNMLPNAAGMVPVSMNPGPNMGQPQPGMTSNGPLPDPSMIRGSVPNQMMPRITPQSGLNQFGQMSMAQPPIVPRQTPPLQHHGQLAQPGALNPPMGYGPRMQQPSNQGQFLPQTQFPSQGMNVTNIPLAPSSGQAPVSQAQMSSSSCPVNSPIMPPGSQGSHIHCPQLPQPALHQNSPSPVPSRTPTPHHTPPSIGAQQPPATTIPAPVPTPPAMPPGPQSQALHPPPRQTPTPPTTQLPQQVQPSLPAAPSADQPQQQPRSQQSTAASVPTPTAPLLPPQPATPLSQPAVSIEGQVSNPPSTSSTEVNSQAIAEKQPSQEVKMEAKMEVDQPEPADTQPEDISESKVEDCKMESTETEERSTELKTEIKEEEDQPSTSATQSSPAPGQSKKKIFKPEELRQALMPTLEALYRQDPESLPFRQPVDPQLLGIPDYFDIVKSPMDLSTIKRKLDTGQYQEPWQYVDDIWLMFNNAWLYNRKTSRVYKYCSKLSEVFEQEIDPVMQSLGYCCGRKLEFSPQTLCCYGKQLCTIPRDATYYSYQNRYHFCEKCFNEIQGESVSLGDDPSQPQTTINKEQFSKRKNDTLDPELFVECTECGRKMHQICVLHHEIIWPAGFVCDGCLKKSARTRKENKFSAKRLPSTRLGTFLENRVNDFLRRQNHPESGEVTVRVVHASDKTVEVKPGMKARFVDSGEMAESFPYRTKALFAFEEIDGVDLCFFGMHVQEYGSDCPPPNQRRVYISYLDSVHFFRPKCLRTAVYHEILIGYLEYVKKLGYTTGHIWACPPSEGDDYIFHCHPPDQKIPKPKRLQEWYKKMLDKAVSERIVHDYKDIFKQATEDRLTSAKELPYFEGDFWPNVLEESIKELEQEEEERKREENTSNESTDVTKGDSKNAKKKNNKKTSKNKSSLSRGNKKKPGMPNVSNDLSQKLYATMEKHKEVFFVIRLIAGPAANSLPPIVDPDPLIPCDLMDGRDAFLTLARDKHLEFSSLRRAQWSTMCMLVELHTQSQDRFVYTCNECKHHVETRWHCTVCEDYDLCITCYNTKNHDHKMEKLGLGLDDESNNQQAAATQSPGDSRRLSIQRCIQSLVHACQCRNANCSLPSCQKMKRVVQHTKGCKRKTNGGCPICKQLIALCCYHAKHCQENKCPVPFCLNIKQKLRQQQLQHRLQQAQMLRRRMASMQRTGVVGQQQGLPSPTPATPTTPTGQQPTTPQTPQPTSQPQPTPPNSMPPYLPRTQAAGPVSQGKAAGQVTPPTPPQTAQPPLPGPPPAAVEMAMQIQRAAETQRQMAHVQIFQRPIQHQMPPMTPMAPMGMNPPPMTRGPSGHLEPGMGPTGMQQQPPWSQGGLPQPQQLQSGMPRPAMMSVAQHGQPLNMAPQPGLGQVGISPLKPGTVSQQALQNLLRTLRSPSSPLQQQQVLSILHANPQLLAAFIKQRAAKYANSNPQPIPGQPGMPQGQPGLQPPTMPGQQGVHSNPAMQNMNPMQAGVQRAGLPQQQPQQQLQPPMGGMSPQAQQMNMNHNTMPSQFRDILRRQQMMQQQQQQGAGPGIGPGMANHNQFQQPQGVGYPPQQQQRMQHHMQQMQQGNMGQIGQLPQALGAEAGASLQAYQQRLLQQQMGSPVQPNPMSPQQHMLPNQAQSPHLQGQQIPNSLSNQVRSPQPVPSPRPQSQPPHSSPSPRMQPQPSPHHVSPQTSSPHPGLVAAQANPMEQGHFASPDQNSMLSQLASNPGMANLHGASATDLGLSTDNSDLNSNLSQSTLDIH
T1 sequence (Q92793 whole entry, looked up): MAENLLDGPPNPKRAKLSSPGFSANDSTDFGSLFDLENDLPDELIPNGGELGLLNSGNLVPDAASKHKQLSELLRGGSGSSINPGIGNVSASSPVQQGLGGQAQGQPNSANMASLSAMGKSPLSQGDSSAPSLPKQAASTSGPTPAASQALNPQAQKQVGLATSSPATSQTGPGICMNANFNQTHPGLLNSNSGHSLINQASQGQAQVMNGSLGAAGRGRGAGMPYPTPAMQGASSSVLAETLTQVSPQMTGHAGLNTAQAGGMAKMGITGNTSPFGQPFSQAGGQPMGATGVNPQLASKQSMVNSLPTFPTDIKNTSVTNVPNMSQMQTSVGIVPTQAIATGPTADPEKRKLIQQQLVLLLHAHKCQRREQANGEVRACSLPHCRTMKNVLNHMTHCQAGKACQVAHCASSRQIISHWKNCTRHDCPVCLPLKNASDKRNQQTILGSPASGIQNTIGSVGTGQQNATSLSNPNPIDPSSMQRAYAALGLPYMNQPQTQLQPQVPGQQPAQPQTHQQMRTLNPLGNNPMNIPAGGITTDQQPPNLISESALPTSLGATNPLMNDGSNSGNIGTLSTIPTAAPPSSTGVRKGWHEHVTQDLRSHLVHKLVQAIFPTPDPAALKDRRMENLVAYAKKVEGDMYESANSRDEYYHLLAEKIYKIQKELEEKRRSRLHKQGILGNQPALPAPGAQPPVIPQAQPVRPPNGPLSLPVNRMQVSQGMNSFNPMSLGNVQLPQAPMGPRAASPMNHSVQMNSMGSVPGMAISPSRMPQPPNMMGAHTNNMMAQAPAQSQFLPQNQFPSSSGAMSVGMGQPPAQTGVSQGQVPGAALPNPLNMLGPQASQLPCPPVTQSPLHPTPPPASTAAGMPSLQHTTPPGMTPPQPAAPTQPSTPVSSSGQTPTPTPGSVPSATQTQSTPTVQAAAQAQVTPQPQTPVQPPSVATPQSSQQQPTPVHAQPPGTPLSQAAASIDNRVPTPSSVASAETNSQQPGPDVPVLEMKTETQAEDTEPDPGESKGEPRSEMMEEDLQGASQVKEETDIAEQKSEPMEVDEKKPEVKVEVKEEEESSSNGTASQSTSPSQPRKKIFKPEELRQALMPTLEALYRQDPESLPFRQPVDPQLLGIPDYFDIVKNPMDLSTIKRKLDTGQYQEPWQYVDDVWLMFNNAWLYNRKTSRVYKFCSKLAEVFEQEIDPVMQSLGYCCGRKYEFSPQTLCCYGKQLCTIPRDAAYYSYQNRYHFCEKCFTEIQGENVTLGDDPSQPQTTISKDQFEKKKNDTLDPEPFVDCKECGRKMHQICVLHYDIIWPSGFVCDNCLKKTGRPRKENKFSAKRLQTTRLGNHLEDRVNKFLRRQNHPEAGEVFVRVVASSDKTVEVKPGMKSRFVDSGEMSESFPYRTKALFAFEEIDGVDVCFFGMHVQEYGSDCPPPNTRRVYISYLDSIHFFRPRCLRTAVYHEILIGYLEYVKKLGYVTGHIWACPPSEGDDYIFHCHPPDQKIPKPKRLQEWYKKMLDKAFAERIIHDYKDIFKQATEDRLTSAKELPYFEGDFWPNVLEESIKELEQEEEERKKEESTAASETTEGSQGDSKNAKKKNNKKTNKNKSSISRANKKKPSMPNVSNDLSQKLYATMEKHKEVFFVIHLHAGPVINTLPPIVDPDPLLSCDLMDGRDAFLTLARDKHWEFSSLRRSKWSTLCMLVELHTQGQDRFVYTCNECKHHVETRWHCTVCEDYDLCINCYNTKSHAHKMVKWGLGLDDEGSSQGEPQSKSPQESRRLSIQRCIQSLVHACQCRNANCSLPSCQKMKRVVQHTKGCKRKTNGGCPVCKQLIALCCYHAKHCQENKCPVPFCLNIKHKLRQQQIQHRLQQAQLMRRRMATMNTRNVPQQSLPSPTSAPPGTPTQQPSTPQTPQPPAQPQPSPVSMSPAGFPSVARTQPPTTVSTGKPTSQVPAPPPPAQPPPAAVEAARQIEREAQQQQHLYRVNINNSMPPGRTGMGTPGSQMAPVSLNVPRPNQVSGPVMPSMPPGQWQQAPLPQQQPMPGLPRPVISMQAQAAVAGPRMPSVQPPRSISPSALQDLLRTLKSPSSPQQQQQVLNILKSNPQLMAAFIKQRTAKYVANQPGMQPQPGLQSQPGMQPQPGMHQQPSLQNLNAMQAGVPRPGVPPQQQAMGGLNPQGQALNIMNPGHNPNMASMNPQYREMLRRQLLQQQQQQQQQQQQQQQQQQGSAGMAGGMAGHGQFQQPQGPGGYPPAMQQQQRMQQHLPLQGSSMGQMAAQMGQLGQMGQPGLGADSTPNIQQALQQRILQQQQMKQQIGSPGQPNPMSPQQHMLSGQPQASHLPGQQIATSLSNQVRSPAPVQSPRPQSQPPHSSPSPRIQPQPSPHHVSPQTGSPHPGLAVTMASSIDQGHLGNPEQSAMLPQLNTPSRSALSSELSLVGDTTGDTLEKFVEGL

`CNC(=O)Nc1ccc2c(c1)CCS21OC(=O)N(CC(=O)N(Cc2ccc(F)cc2)[C@@H](C)C(F)(F)F)C1=O` (stereo partly drawn) was tested. Which Activity (Mus musculus [1]) did it give?
The Activity was “Active”.

And the inhibition (Mus musculus [2])?
Its inhibition is “Active”.

And the inhibition (Mus musculus [3])?
The inhibition was “Active”.

And the inhibition (Mus musculus [4])?
Its inhibition is “Active”.

And the inhibition (Mus musculus [5])?
The inhibition was “Active”.

What about the inhibition (Mus musculus [6]) of the same compound?
The inhibition was “Active”.

What about the inhibition (Mus musculus [7]) of the same compound?
Its inhibition is “Active”.

And the inhibition (Adipocyte [8])?
The inhibition was “Active”.

What about the inhibition (Adipocyte [9]) of the same compound?
The inhibition was “Active”.

And the inhibition (Mus musculus [10])?
The inhibition was “inactive”.

What about the inhibition (Hepatocyte [11]) of the same compound?
Its inhibition is “Active”.

What about the inhibition (Hepatocyte [12]) of the same compound?
The inhibition was “inactive”.

What about the inhibition (HepG2) of the same compound?
Its inhibition is “inactive”.

And the inhibition (Hepatocyte [13])?
The inhibition was “Active”.

What about the inhibition (Hepatocyte [14]) of the same compound?
The inhibition was “inactive”.

And the inhibition [15]?
The inhibition was “inactive”.

What about the inhibition [16] of the same compound?
The inhibition was “Active”.

What about the inhibition (Hepatocyte [17]) of the same compound?
The inhibition was “Active”.
